From ChEMBL document CHEMBL4196187, “Peloruside E (22-Norpeloruside A), a Pelorusane Macrolide from the New Zealand Marine Sponge Mycale hentscheli, Retains Microtubule-Stabilizing Properties” (J Nat Prod, 2018)
Activity calls are given as the source filed them. No cut-off for these calls is given here.

Experiments:
[1] = test system: HL-60; assay: Cell cycle arrest in human HL60 cells assessed as accumulation at S phase at 300 nM after 18 hrs by propidium iodide staining based flow cytometry (reference value: 20%); type: functional
[2] = test system: HL-60; assay: Cell cycle arrest in human HL60 cells assessed as accumulation at G2/M phase at 300 nM after 18 hrs by propidium iodide staining based flow cytometry (reference value: 19%); type: functional
[3] = test system: HL-60; assay: Cell cycle arrest in human HL60 cells assessed as accumulation at G1 phase at 1500 nM after 18 hrs by propidium iodide staining based flow cytometry (reference value: 62%); type: functional
[4] = test system: HL-60; assay: Cell cycle arrest in human HL60 cells assessed as accumulation at S phase at 1500 nM after 18 hrs by propidium iodide staining based flow cytometry (reference value: 20%); type: functional
[5] = test system: HL-60; assay: Cell cycle arrest in human HL60 cells assessed as accumulation at G2/M phase at 1500 nM after 18 hrs by propidium iodide staining based flow cytometry (reference value: 19%); type: functional
[6] = test system: HL-60; assay: Cell cycle arrest in human HL60 cells assessed as accumulation at G1 phase at 300 nM after 18 hrs by propidium iodide staining based flow cytometry (reference value: 62%); type: functional
[7] = test system: HL-60; assay: Growth inhibition of human HL60 cells after 48 hrs by MTT assay; type: functional, cell-based; conditions: HL-60, 48 h
Method in brief: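 Human promyelocytic leukemia HL-60 cells; MTT cell proliferation read-out after 48 h incubation. IC50 derived from n = 3 replicates, reported as SEM.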

[8] = test system: HL-60; assay: Cell cycle arrest in human HL60 cells assessed as accumulation at G2/M phase at 500 nM after 18 hrs by propidium iodide staining based flow cytometry (reference value: 19%); type: functional
[9] = species: Sus scrofa; assay: Induction of porcine brain tubulin polymerization at 2.8 uM measured at 1 min interval over 100 mins by fluorescence assay
[10] = test system: HL-60; assay: Cell cycle arrest in human HL60 cells assessed as accumulation at S phase at 100 nM after 18 hrs by propidium iodide staining based flow cytometry (reference value: 20%); type: functional
[11] = test system: HL-60; assay: Cell cycle arrest in human HL60 cells assessed as accumulation at G1 phase at 500 nM after 18 hrs by propidium iodide staining based flow cytometry (reference value: 62%); type: functional
[12] = test system: HL-60; assay: Cell cycle arrest in human HL60 cells assessed as accumulation at S phase at 500 nM after 18 hrs by propidium iodide staining based flow cytometry (reference value: 20%); type: functional
[13] = test system: HL-60; assay: Cell cycle arrest in human HL60 cells assessed as accumulation at G2/M phase at 100 nM after 18 hrs by propidium iodide staining based flow cytometry (reference value: 19%); type: functional
[14] = test system: HL-60; assay: Cell cycle arrest in human HL60 cells assessed as accumulation at G1 phase at 100 nM after 18 hrs by propidium iodide staining based flow cytometry (reference value: 62%); type: functional
[15] = test system: HL-60; assay: Cell cycle arrest in human HL60 cells assessed as accumulation at G1 phase at 1000 nM after 18 hrs by propidium iodide staining based flow cytometry (reference value: 62%); type: functional
[16] = test system: HL-60; assay: Cell cycle arrest in human HL60 cells assessed as accumulation at S phase at 1000 nM after 18 hrs by propidium iodide staining based flow cytometry (reference value: 20%); type: functional
[17] = test system: HL-60; assay: Cell cycle arrest in human HL60 cells assessed as accumulation at G2/M phase at 1000 nM after 18 hrs by propidium iodide staining based flow cytometry (reference value: 19%); type: functional

SMILES: CC[C@H](/C=C(/C)[C@@H]1C[C@@H](OC)C[C@H](O)[C@@H](C)[C@@]2(O)O[C@@H](C[C@@H](OC)[C@H](O)C(=O)O1)C[C@@H](OC)[C@H]2O)CO
- Activity [1]: 22%
- Activity [2]: 39%
- Activity [3]: 29%
- Activity [4]: 23%
- Activity [5]: 49%
- Activity [6]: 38%
- IC50 [7]: 90 nM

SMILES: CC[C@H](/C=C(/C)[C@@H]1C[C@@H](OC)C[C@H](O)C(C)(C)[C@@]2(O)O[C@@H](C[C@@H](OC)[C@H](O)C(=O)O1)C[C@@H](OC)[C@H]2O)CO
- Activity [8]: 47%
- induction [9]: Active
- Activity [10]: 23%
- Activity [11]: 30%
- Activity [12]: 23%
- Activity [13]: 50%
- Activity [14]: 27%
- IC50 [7]: 19 nM

SMILES: CC(=O)O[C@H]1C(=O)[C@@]2(C)[C@H]([C@H](OC(=O)c3ccccc3)[C@]3(O)C[C@H](OC(=O)[C@H](O)[C@@H](NC(=O)c4ccccc4)c4ccccc4)C(C)=C1C3(C)C)[C@]1(OC(C)=O)CO[C@@H]1C[C@@H]2O [PACLITAXEL]
- Activity [15]: 28%
- induction [9]: Active
- Activity [16]: 19%
- Activity [17]: 53%
